Source: ChEMBL document CHEMBL2086314, “Synthesis and anticonvulsant activity of new N-Mannich bases derived from 3-(2-fluorophenyl)- and 3-(2-bromophenyl)-pyrrolidine-2,5-diones. Part II” (Bioorg Med Chem, 2012)
The source made the active and inactive calls. The calls are words filed in the database; no cut-off is given here.

What was measured:
Mus musculus [1] = assay: Anticonvulsant activity in CF-1 albino mouse assessed as protection from maximal electric shock-induced seizures at 300 mg/kg, ip measured after 0.5 hrs; assay type: functional, organism-based; design: dose 300 mg/kg
Procedure, shortened: (§1)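 Male CF-1 mice dosed ip at 30, 100 or 300 mg/kg, suspension in 0.5% methylcellulose/water. MES: corneal electrodes primed with electrolyte containing anaesthetic, 50 mA, 60 Hz, 0.2 s. Examined 0.5 and 4 h after dosing. Value is the minimum dose protecting half or more of the animals.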

Mus musculus [2] = assay: Anticonvulsant activity in CF-1 albino mouse assessed as protection from maximal electric shock-induced seizures at 300 mg/kg, ip measured after 4 hrs; assay type: functional, organism-based; design: dose 300 mg/kg; procedure, shortened: as §1
Mus musculus [3] = assay: Neurotoxicity in ip dosed CF-1 albino mouse assessed as motor impairment measured after 0.5 hrs by rotarod test; assay type: toxicity, organism-based; conditions: in vivo
Procedure, shortened: (§2)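 Rotarod neurotoxicity in male CF-1 mice given ip doses of 30, 100 or 300 mg/kg (0.5% methylcellulose suspension), examined 0.5 and 4 h after dosing. Impairment means failing to hold balance on the rod for 1 min. Value is the minimum dose causing toxicity in half or more of the animals; response comments are recorded.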

Mus musculus [4] = assay: Neurotoxicity in CF-1 albino mouse assessed as motor impairment at 300 mg/kg, ip measured after 4 hrs by rotarod test; assay type: toxicity, organism-based; design: dose 300 mg/kg, route intraperitoneal; conditions: in vivo; procedure, shortened: as §2
Mus musculus [5] = assay: Neurotoxicity in CF-1 albino mouse assessed as tonic extension at 300 mg/kg, ip measured after 0.5 hrs by rotarod test; assay type: toxicity, organism-based; design: dose 300 mg/kg, route intraperitoneal; conditions: in vivo; procedure, shortened: as §2
Mus musculus [6] = assay: Anticonvulsant activity in CF-1 albino mouse assessed as protection against subcutaneous pentylenetetrazol-induced seizures at 300 mg/kg, ip measured after 0.5 hrs; assay type: functional, organism-based; design: dose 300 mg/kg
Procedure, shortened: (§3)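 scPTZ test in male CF-1 mice. Compound suspended in 0.5% methylcellulose/water, ip at 30, 100 or 300 mg/kg. Pentylenetetrazole 85 mg/kg (CD97, clonic seizures lasting at least 5 s) given subcutaneously at the test time, read at 0.5 and 4 h. Value is the minimum dose protecting half or more of the animals.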

Mus musculus [7] = assay: Anticonvulsant activity in CF-1 albino mouse assessed as protection against subcutaneous pentylenetetrazol-induced seizures at 300 mg/kg, ip measured after 4 hrs; assay type: functional, organism-based; design: dose 300 mg/kg; procedure, shortened: as §3
Mus musculus [8] = assay: Anticonvulsant activity in ip dosed CF-1 albino mouse assessed as protection from maximal electric shock-induced seizures measured after 0.5 hrs; assay type: functional; conditions: read-out: MED; procedure, shortened: as §1
Mus musculus [9] = assay: Anticonvulsant activity in ip dosed CF-1 albino mouse assessed as protection from maximal electric shock-induced seizures measured after 4 hrs; assay type: functional; conditions: read-out: MED; procedure, shortened: as §1
Mus musculus [10] = assay: Neurotoxicity in CF-1 albino mouse assessed as motor impairment at 300 mg/kg, ip measured after 0.5 hrs by rotarod test; assay type: toxicity, organism-based; design: dose 300 mg/kg, route intraperitoneal; conditions: in vivo; procedure, shortened: as §2
Rattus norvegicus [11] = assay: Anticonvulsant activity in Sprague-Dawley rat assessed as protection from maximum electric shock-induced seizures at 30 mg/kg, po measured after 0.25 hrs; assay type: functional
Procedure, shortened: (§4)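 Male Sprague–Dawley rats, four per group, given 30 mg/kg orally as a suspension in 0.5% methylcellulose/water. MES stimulus 150 mA, 60 Hz, 0.2 s via corneal electrodes. Tested at 0.25, 0.5, 1, 2 and 4 h; value is rats protected out of four.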

Rattus norvegicus [12] = assay: Anticonvulsant activity in Sprague-Dawley rat assessed as protection from maximum electric shock-induced seizures at 30 mg/kg, po measured after 0.5 hrs; assay type: functional; procedure, shortened: as §4
Rattus norvegicus [13] = assay: Anticonvulsant activity in Sprague-Dawley rat assessed as protection from maximum electric shock-induced seizures at 30 mg/kg, po measured after 1 hr; assay type: functional; procedure, shortened: as §4
Rattus norvegicus [14] = assay: Anticonvulsant activity in Sprague-Dawley rat assessed as protection from maximum electric shock-induced seizures at 30 mg/kg, po measured after 2 hrs; assay type: functional; procedure, shortened: as §4
Rattus norvegicus [15] = assay: Anticonvulsant activity in Sprague-Dawley rat assessed as protection from maximum electric shock-induced seizures at 30 mg/kg, po measured after 4 hrs; assay type: functional; procedure, shortened: as §4
Rattus norvegicus [16] = assay: Neurotoxicity in Sprague-Dawley rat assessed as motor impairment at 30 mg/kg, po by rotarod test; assay type: toxicity, organism-based; design: dose 30 mg/kg, route oral; conditions: in vivo
Procedure, shortened: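 Male Sprague–Dawley rats, four animals, oral 30 mg/kg in 0.5% methylcellulose/water. Motor impairment on the rotarod (failure to keep balance for 1 min) assessed alongside MES at five times from 0.25 to 4 h.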

Mus musculus [17] = assay: Anticonvulsant activity in ip dosed CF-1 albino mouse assessed as protection from maximal electric shock-induced seizures; assay type: functional
Procedure, shortened: (§5)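 ED50 and TD50 determined in male CF-1 mice after ip dosing (0.5% methylcellulose suspension) at the previously estimated time of peak effect. MES 50 mA, 60 Hz, 0.2 s. Groups of eight, with doses varied until at least three points fell between 10–90% protection or motor impairment. Regression gives ED50/TD50 with 95% confidence intervals; PI = TD50/ED50.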

[18] = Neurotoxicity in ip dosed CF-1 albino mouse assessed as motor impairment by rotarod test; assay type: toxicity, organism-based; conditions: in vivo
Mus musculus [19] = species: Mus musculus; assay: Protective index, ratio of TD50 for CF-1 albino mouse to ED50 for CF-1 albino mouse assessed as protection from maximum electric shock-induced seizures; assay type: functional; procedure, shortened: as §5
Mus musculus [20] = assay: Anticonvulsant activity in ip dosed maximal electric shock-induced CF-1 albino mouse assessed as time of peak effect; assay type: functional; procedure, shortened: as §5
Mus musculus [21] = assay: Anticonvulsant activity in CF-1 albino mouse assessed as protection against 6 Hz psychomotor seizure at 100 mg/kg, ip measured after 0.25 hrs; assay type: functional; conditions: route intraperitoneal
Procedure, shortened: (§6)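 6-Hz psychomotor seizure in male CF-1 mice, compound suspended in 0.5% methylcellulose/water, given ip (100 or 75 mg/kg). Corneal stimulation with 0.2 ms monopolar rectangular pulses at 6 Hz for 3 s, 32 mA, constant-current device. Protected if normal exploratory behaviour resumes within 10 s. Tested 0.25–4 h after dosing; value is mice protected out of four.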

Mus musculus [22] = assay: Anticonvulsant activity in CF-1 albino mouse assessed as protection against 6 Hz psychomotor seizure at 100 mg/kg, ip measured after 0.5 hrs; assay type: functional; conditions: route intraperitoneal; procedure, shortened: as §6
Mus musculus [23] = assay: Anticonvulsant activity in CF-1 albino mouse assessed as protection against 6 Hz psychomotor seizure at 100 mg/kg, ip measured after 1 hr; assay type: functional; conditions: route intraperitoneal; procedure, shortened: as §6
Mus musculus [24] = assay: Anticonvulsant activity in CF-1 albino mouse assessed as protection against 6 Hz psychomotor seizure at 100 mg/kg, ip measured after 2 hrs; assay type: functional; conditions: route intraperitoneal; procedure, shortened: as §6
Mus musculus [25] = assay: Anticonvulsant activity in CF-1 albino mouse assessed as protection against 6 Hz psychomotor seizure at 100 mg/kg, ip measured after 4 hrs; assay type: functional; conditions: route intraperitoneal; procedure, shortened: as §6
Mus musculus [26] = assay: Anticonvulsant activity in CF-1 albino mouse assessed as protection from maximal electric shock-induced seizures at 100 mg/kg, ip measured after 0.25 hrs; assay type: functional, organism-based; design: dose 100 mg/kg
Mus musculus [27] = assay: Anticonvulsant activity in CF-1 albino mouse assessed as protection from maximal electric shock-induced seizures at 100 mg/kg, ip measured after 1 hr; assay type: functional, organism-based; design: dose 100 mg/kg
Mus musculus [28] = assay: Neurotoxicity in CF-1 albino mouse assessed as inability to grasp rotarod at 300 mg/kg, ip measured after 0.5 hrs by rotarod test; assay type: toxicity, organism-based; design: dose 300 mg/kg, route intraperitoneal; conditions: in vivo; procedure, shortened: as §2
Mus musculus [29] = assay: Anticonvulsant activity in ip dosed CF-1 albino mouse assessed as protection against subcutaneous pentylenetetrazol-induced seizures measured after 0.5 hrs; assay type: functional; conditions: read-out: MED; procedure, shortened: as §3
Mus musculus [30] = assay: Neurotoxicity in CF-1 albino mouse assessed as myoclonic jerks at 300 mg/kg, ip measured after 0.5 hrs by rotarod test; assay type: toxicity, organism-based; design: dose 300 mg/kg, route intraperitoneal; conditions: in vivo
Mus musculus [31] = assay: Anticonvulsant activity in ip dosed 6 Hz psychomotor-induced seizure in CF-1 albino mouse assessed as time of peak effect; assay type: functional
Mus musculus [32] = assay: Neurotoxicity in CF-1 albino mouse assessed as myoclonic jerks at 100 mg/kg, ip measured after 0.5 hrs by rotarod test; assay type: toxicity, organism-based; design: dose 100 mg/kg, route intraperitoneal; conditions: in vivo
Mus musculus [33] = assay: Anticonvulsant activity in ip dosed CF-1 albino mouse assessed as protection against subcutaneous pentylenetetrazol-induced seizures measured after 4 hrs; assay type: functional; conditions: read-out: MED; procedure, shortened: as §3
Mus musculus [34] = assay: Anticonvulsant activity in CF-1 albino mouse assessed as protection from maximal electric shock-induced seizures at 100 mg/kg, ip measured after 6 hrs; assay type: functional, organism-based; design: dose 100 mg/kg
Mus musculus [35] = assay: Neurotoxicity in CF-1 albino mouse assessed as motor impairment, ip measured after 4 hrs by rotarod test; assay type: toxicity, organism-based; conditions: in vivo
Mus musculus [36] = assay: Neurotoxicity in CF-1 albino mouse assessed as myoclonic jerks at 300 mg/kg, ip measured after 4 hrs by rotarod test; assay type: toxicity, organism-based; design: dose 300 mg/kg, route intraperitoneal; conditions: in vivo

Compound	Activity (Mus musculus [1])	MTC (Mus musculus [3]) [mg/kg]	Activity (Mus musculus [4])	Activity (Mus musculus [7])	minimal effective dose (Mus musculus [8]) [mg/kg]	minimal effective dose (Mus musculus [9]) [mg/kg]	TD50 [18] [mg/kg]	Activity (Mus musculus [21]) [%]	Activity (Mus musculus [22]) [%]	Activity (Mus musculus [23]) [%]	Activity (Mus musculus [24]) [%]	Activity (Mus musculus [25]) [%]	minimal effective dose (Mus musculus [29]) [mg/kg]	also measured
Cl.O=C1CC(c2ccccc2Br)C(=O)N1CN1CCN(Cc2ccccc2)CC1 (racemic)	inactive	300	Non-toxic	inactive	–	–	–	–	–	–	–	–	–	Activity (Mus musculus [2]): inactive; Activity (Mus musculus [5]): Toxic; Activity (Mus musculus [6]): inactive
O=C1CC(c2ccccc2F)C(=O)N1CN1CCN(c2cccc(C(F)(F)F)c2)CC1 (racemic)	–	–	Non-toxic	–	300	100	> 500	25	75	0	25	25	–	Activity (Mus musculus [10]): Non-toxic; Activity (Rattus norvegicus [11]): 25%; Activity (Rattus norvegicus [12]): 100%; Activity (Rattus norvegicus [13]): 100%; Activity (Rattus norvegicus [14]): 100%; Activity (Rattus norvegicus [15]): 50%; Activity (Rattus norvegicus [16]): Non-toxic; ED50 (Mus musculus [17]): 41.4 mg/kg; Ratio TD50/ED50 (Mus musculus [19]): >12.09; Time (Mus musculus [20]): 4 h; Activity (Mus musculus [26]): Active; Activity (Mus musculus [27]): Active
O=C1CC(c2ccccc2F)C(=O)N1CN1CCN(Cc2ccccc2)CC1 (racemic)	–	300	Non-toxic	inactive	300	300	–	0	25	0	0	0	300	Activity (Mus musculus [28]): Toxic; Activity (Mus musculus [30]): Toxic
CC[C@@H](C(N)=O)N1CCCC1=O	–	–	–	–	–	–	> 500	–	–	–	–	–	–	Time (Mus musculus [31]): 1 h
O=C1CC(c2ccccc2Br)C(=O)N1CN1CCN(c2ncccn2)CC1 (racemic)	inactive	300	–	–	–	100	–	–	–	–	–	–	100	Activity (Mus musculus [32]): Toxic; minimal effective dose (Mus musculus [33]): 300 mg/kg; Activity (Mus musculus [34]): Active; MTC (Mus musculus [35]): 300 mg/kg; Activity (Mus musculus [36]): Toxic
